Bioassay records deposited in PubChem by The Scripps Research Institute Molecular Screening Center.
An excerpt weighted towards active compounds, which were near 1.9% of everything screened.
M4 antag – CHRM4 antagonism in calcium assay | inhibition, % at 3 µM | 0.73% of 360,000 active | P08173 | CHO-hM4 cells, ACh EC80, Fluo-8 calcium fluorescence;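 active means inhibition above its plate's cutoff, the mean inhibition of sample wells plus 3 SD, cut at about 27% in these data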
CHRM4 PAM – CHRM4 positive allosteric modulation; activation, % at 3 µM; AID 624126; CHO-K1 hM4/Gqi5, Fluo-8 calcium fluorescence, ACh EC20; 0% = ACh EC20, 100% = maximal ACh; 0.4% of 360,000 active; P08173;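 active means activation above its plate's cutoff, the mean activation of sample wells plus 3 SD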
CHRM5 antagonist – blocks acetylcholine activation of human M5 receptor. AID 624040. 0.59% of 360,000 active. inhibition, % at 3 µM. CHO-hM5 cells, Fluo-8 calcium fluorescence, ACh EC80. P08912;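 active means inhibition above a per-plate cutoff, the mean of that plate's test compounds plus 3 SD, cut at about 27% in these data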
Target sequence (P08912 whole entry, looked up): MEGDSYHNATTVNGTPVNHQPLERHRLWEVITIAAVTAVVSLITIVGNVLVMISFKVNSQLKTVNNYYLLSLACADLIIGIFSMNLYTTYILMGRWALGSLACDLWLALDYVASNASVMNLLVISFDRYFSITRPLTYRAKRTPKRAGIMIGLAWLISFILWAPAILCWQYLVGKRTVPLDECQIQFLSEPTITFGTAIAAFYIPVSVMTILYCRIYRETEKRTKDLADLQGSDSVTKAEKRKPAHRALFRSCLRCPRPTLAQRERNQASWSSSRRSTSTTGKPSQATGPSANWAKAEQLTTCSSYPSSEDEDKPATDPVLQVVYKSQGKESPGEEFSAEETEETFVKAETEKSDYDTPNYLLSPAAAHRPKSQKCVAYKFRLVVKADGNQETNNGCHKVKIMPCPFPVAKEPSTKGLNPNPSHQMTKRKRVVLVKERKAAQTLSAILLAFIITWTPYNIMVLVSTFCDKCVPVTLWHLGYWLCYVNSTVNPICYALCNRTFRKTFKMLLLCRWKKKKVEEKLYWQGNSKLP
M5 PAM – CHRM5 positive allosteric modulation | P08912 | CHO-K1 hM5, Fluo-8 calcium, ACh EC20 PAM; 0% = ACh EC20, 100% = ACh EC100 | activation, % at 3 µM | 0.3% of 360,000 active;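 active means activation above the run cutoff, the mean activation of all test compounds plus 3 SD, cut at about 18% in these data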
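Replicates: One well per compound, no replicates | System: Human M5 receptor in CHO-K1 cells | Benchmarks: Low control EC20 acetylcholine (0%), high control EC100 acetylcholine (100%) | Probe or stimulus: Acetylcholine, EC20 level | Times: Fluo-8 loading 80 min at 37 °C plus 30 min room temperature | Signal: Intracellular calcium via Fluo-8 fluorescence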
CHRM4 agonist – agonists of human muscarinic M4 receptor (CHRM4) | P08173 | CHO-K1 hM4/Gqi5, Fluo-8 calcium fluorescence; vehicle 0%, full acetylcholine response 100% | activation, % at 3 µM | 0.14% of 360,000 active;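 active means activation above the run mean over all test wells plus 3 SD, cut at about 32% in these data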;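 further: peak over basal fluorescence ratio per well then scaled between controls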
CHRM5 agonist – agonists of human muscarinic M5 receptor (CHRM5) | P08912 | CHO-K1 hM5 cells, Fluo-8 calcium fluorescence; 0% DMSO wells, 100% maximal acetylcholine response | activation, % at 3 µM | 0.19% of 360,000 active | AID 624037;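 active means activation above the run's mean over test compounds plus 3 SD, cut at about 23% in these data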;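 further: signal is peak over basal fluorescence ratio across the kinetic read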
Hits are given with their value; i = inactive.

SMILES | M4 antag | CHRM4 PAM | CHRM5 antagonist | M5 PAM | CHRM4 agonist | CHRM5 agonist
CCOc1ccc(N2CC(C(=O)NCCc3ccc(S(N)(=O)=O)cc3)CC2=O)cc1 (stereo not drawn) | i | i | i | i | i | i
CC(C)c1ccc(C2NC(=S)NC3=C2C(=O)CCC3)cc1 (stereo not drawn) | 27 | i | i | i | i | i
COc1ccc(-c2c[n+]3c(n2-c2ccccc2)SCC3)cc1 | i | i | i | i | i | i
Cc1ccc(NS(=O)(=O)c2ccc(C3CCCCC3)cc2)cc1 | 48.9 | i | 27.4 | i | i | i
FC(F)(F)Sc1ccc(NC(=S)NCc2ccccc2)cc1 | i | i | 28.4 | i | i | i
Cc1onc(-c2ccccc2)c1CNC(=O)Nc1ccc(C(F)(F)F)cc1 | i | i | 38 | i | i | i
CCCc1cc(=O)n2[nH]c(NC(=O)c3ccco3)nc2n1 | i | 14 | i | i | i | i
O=C(Nc1nc2ccccc2s1)C1CCN(S(=O)(=O)c2cc([N+](=O)[O-])ccc2Cl)CC1 | 33 | i | 39 | i | i | i
CCOC(=O)C1=C(C)OC(N)=C(C#N)C1c1cc(F)ccc1F (stereo not drawn) | 30 | i | i | i | i | i
CCCCCCn1cc(C(=O)OCC)c(=O)c2cc(F)c(F)cc21 | i | 38 | i | i | i | i
COCCNC(=O)CN(C(=O)Cn1nnc2ccccc21)c1cccc(C)c1C | i | i | i | i | i | i
C=CCn1c(=N)n(CC(O)c2ccco2)c2ccccc21 (stereo not drawn) | i | 16.8 | i | 29.0 | i | i
Cc1ccc(C2CCN(C(=S)NC(C)C)C2)cc1 (stereo not drawn) | i | i | i | i | i | i
Oc1ccc(C23CCCC2C2(CCCC2)c2ccc(O)cc2O3)c(O)c1 (stereo not drawn) | i | i | i | i | 59.4 | i
CCOc1c(CNCCCSc2nc(C)cc(C)n2)cccc1OC | i | i | i | i | i | i
O=C(NCCN1CCOCC1)c1ccc2c(c1)N(Cc1ccc(Cl)cc1)C(=O)CS2 | i | i | i | i | i | i
Cc1cc(C(F)F)n2nc(C(=O)Nc3cc(C)on3)nc2n1 | i | 28 | i | i | i | i
O=c1c2ccccc2nc2sc(Nc3cccc(Cl)c3)nn12 | i | i | i | 19.7 | i | i
Fc1ccccc1CNc1ncnc2sccc12 | i | i | i | i | i | i
Cc1ccc(NC(=O)CCC(=O)Nc2nnc(C3CCCCC3)s2)cc1 | i | 20 | i | i | i | i
Cc1c(C)[n+](=O)c(C)c(C)n1[O-] | i | i | i | i | i | i
OC(C#CCN1CCCC1)(c1ccccc1)c1ccccc1 | 98 | i | 99 | i | i | i
Cc1cccc(C(=O)NC(=S)NNC(=O)c2ccccc2Cl)c1 | i | i | i | i | 39.8 | 46.0
CCCCn1cnc2c1c(=O)[nH]c(=O)n2CCCC | i | i | i | 19.0 | i | i
C=CCc1cc(C=O)cc(OC)c1OCc1ccc(C(=O)O)cc1 | i | 20 | i | i | i | i
SMILES | M4 antag | CHRM4 PAM | CHRM5 antagonist | M5 PAM | CHRM4 agonist | CHRM5 agonist
CCN(CC)S(=O)(=O)c1cccc(NC(=O)CNc2cccc(S(=O)(=O)N3CCOCC3)c2)c1 | i | i | i | i | i | i
CCOc1ccc(NCc2cccn2-c2nnc(N3CCC(C(=O)NCCCN4CC(C)CC(C)C4)CC3)s2)cc1 (stereo not drawn) | 34 | i | i | i | i | i
COc1ccc(Br)cc1/C(C)=N/NC1=NCCN1 | i | i | 29.6 | i | i | 46.7
c1ccc(-n2cnc3ccccc32)nc1 | i | i | i | i | i | i
O=C(O)CCn1ccc2cc(S(=O)(=O)N3CCCCCC3)ccc21 | i | i | i | 19 | i | i
CCOc1ccc(NC(=O)C2CCN(C(=O)C3CC(=O)N(c4ccc(C)cc4)C3)CC2)cc1 (stereo not drawn) | i | 19 | i | i | i | i
CC(C)OP(=O)(OC(C)C)C(Nc1ccc(C(=O)O)cc1)c1ccccc1 (stereo not drawn) | 38.0 | 31.8 | i | i | i | i
Nc1ccc(C(=O)N/N=C/c2cn(Cc3cccc(F)c3)c3ccccc23)cc1 | i | i | i | i | i | i
Cc1ccc2c(c1)CCCN2C(=O)CCc1nc2ccccc2c(=O)[nH]1 | i | i | i | i | i | i
COc1ccc(S(=O)(=O)NCC2CCCN(Cc3ccc(O)cc3)C2)cc1 (stereo not drawn) | i | i | i | i | i | i
CC(C)(CC(=O)O)CC(=O)N1CCN(c2nc3cc(Cl)ccc3s2)CC1 | i | i | i | i | i | i
Clc1ccc(CNc2ncnc3[nH]ncc23)c(Cl)c1 | i | i | i | i | i | i
COc1cc(/C=C2/SC(=S)N(Cc3ccccc3)C2=O)cc(Cl)c1O | i | i | 32.9 | i | i | i
COC(=O)C(Cc1ccccc1)NC(=O)c1ccc(NS(=O)(=O)c2ccc3[nH]c(=O)[nH]c3c2)cc1 (stereo not drawn) | i | i | i | i | i | i
Cc1cc(SCC(=O)NCC2CCCO2)nc2ccccc12 (stereo not drawn) | i | i | i | i | i | 23
CC(=O)c1ccccc1OCC(O)CN1CCN(C(c2ccccc2)c2ccccc2)CC1 (stereo not drawn) | 34.5 | i | i | i | i | i
COc1ccc(/C=C/C(=O)CC(O)(c2ccccc2)C(F)(F)F)cc1 (stereo not drawn) | i | i | i | i | i | i
CN1CCn2cnc(C(=O)N[C@@H](Cc3ccccc3)C(=O)OC(C)(C)C)c2C1=O | i | i | i | i | i | i
COc1ccccc1CNc1ncnc2sccc12 | i | i | 27 | i | i | i
O=C(CSc1nnc(Cc2ccccc2)o1)N1CCc2ccccc21 | i | i | i | i | i | i
O=C(NCCS(=O)(=O)NCc1ccccc1Cl)c1ccccc1 | i | i | i | i | i | i
[O-]c1c[n+](-c2ccc(-[n+]3cc([O-])on3)cc2)no1 | i | i | i | i | i | i
O=C(Oc1coc(CSc2ncccn2)cc1=O)c1ccc(Br)o1 | i | i | i | i | i | i
O=C(c1ccncc1)c1ccc(Br)cc1 | i | 35 | i | i | i | i
